Like-named read-outs stand apart in the source and are kept apart here. Marks after values point to notes of the source that are not given here.
What was measured:
chicken embryos [1] = format: in vivo, Gallus gallus domesticus; settings: for effect on chick quality (in words): compared with control group; for Early dead embryos: embryos dead up to 7 d of incubation; for Late dead embryos: embryos died after 7 d of incubation; for Hatchability: hatchability of fertile eggs; for BW: hatched chicks; for BW / Chicks quality: Average score of chicks with score <100: mean ± SD; for Chicks quality: Average score of all chicks: maximum score 100, mean ± SD
Summary of the method: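 Hatching eggs in groups of 30 per repetition: one control without puncture, one punctured without injection. A 0.5 mm needle puncture delivered 0.25, 0.50 or 0.75 µg/egg in 50 µL ultrapure water (sonicated, autoclaved 108°C, 3 min); the site was sealed with plaster. Incubation at 37.5–38.5°C and 50–60% RH, turned 45° every 2 h. Candling at days 6 and 18; early deaths ≤7 d. Hatched chicks were weighed and quality-scored (maximum 100).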

[2] = system: chicken embryo fibroblasts cell line SL-29 (ATCC CRL1590); test: MTT cytotoxicity assay, 48 h exposure; format: cell-based, Gallus gallus
Summary of the method: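 SL-29 chicken embryo fibroblasts were grown in DMEM with 5% FBS, 5% tryptose phosphate broth, 2 mM L-glutamine and penicillin/streptomycin at 37°C and 5% CO2. Cells were exposed to a ten-point twofold dilution series for 48 h at 37°C and 5% CO2. MTT (5 mg/mL stock in PBS) was added for 4 h and removed. Formazan was dissolved in DMSO and absorbance read at 510 nm. Samples below 50% were considered toxic.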

[3] = system: human liver carcinoma cell line HepG2; settings: HepG2 cells; ref Cramer et al. (2010); cited from earlier work
[4] = toxin levels in tissues of hatched chicks after in ovo injection; format: in vivo, Gallus gallus domesticus; settings: for Toxin level in heart / Toxin level in kidneys / Toxin level in liver / Toxin level in serum / Toxin level in yolk sac: hatched chicks, mean ± SD; for presence as potential metabolite of OTA and 2’R-OTA in isolated organs: chicks after in ovo injection of OTA or 2’R-OTA
Summary of the method: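 Eggs (30/group) punctured with a 0.5 mm needle, injected with test compound at 0.25, 0.50 or 0.75 µg/egg in 50 µL ultra-pure water, sealed; incubated 37.5–38.5°C, 50–60% RH, turned 45° every 2 h. Hatched chicks decapitated; serum and tissues (200 mg) deconjugated with β-glucuronidase/arylsulfatase overnight at 37°C, acetonitrile-based extraction, ¹³C₂₀-OTA internal standard, HPLC-MS/MS positive mode.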

[5] = humans, calculated; ref Sueck et al. (2019b); cited from earlier work
chicken embryos [6] = settings: 1 µg/egg, after 9 d of incubation; ref Hassan et al. (2012a); cited from earlier work
embryos of Danio rerio = settings: ref Haq et al., 2016; cited from earlier work
[7] = pigs; ref Harwig et al., 1983; cited from earlier work
IHKE cells = settings: cytotoxicity, ref Bittner et al., 2015; cited from earlier work
[8] = chickens; ref Galtier et al., 1981; cited from earlier work
HeLa cells = settings: acute toxicity, ref Xiao et al., 1996; cited from earlier work
[9] = system: serum-free cultures of embryonic brains of Tetra SL chick stage 29; settings: 8-day exposure, embryonic chick brain cultures; ref Bruinink et al. (1998); cited from earlier work
[10] = MTT reduction, SL-29 cells, 48 h exposure

## C[C@@H]1Cc2c(Cl)cc(C(=O)N[C@H](Cc3ccccc3)C(=O)O)c(O)c2C(=O)O1 [2’R-OTA, 2’R-ochratoxin A]
Chicken embryos [1]
  effect on chick quality (in words): did not reduce chick quality
Chicken embryos [1]; in ovo injection 0.25 µg/egg
  Chicks quality: Chicks with score 100: 96.6%^c
  Early dead embryos: 14.4%^bc
  Late dead embryos: 6.6%^b
  Hatchability: 61.1%^b
  BW: 41.83 ± 2.54^a g
  Chicks quality: Average score of all chicks: 98.97 ± 5.57^b
  Chicks quality: Average score of chicks with score <100: 80.00 ± 0.00^a
Chicken embryos [1]; in ovo injection 0.50 µg/egg
  Chicks quality: Chicks with score 100: 68.6%^ab
  Early dead embryos: 15.5%^bc
  Late dead embryos: 4.4%^b
  Hatchability: 58.9%^b
  BW: 41.59 ± 2.91^a g
  Chicks quality: Average score of all chicks: 96.03 ± 8.37^ab
  Chicks quality: Average score of chicks with score <100: 87.36 ± 10.85^a
Chicken embryos [1]; in ovo injection 0.75 µg/egg
  Chicks quality: Chicks with score 100: 70.8%^b
  Early dead embryos: 21.1%^c
  Late dead embryos: 11.1%^c
  Hatchability: 46.7%^b
  BW: 42.43 ± 2.90^a g
  Chicks quality: Average score of all chicks: 94.08 ± 14.62^ab
  Chicks quality: Average score of chicks with score <100: 79.71 ± 21.88^ab
[2]; [10]
  IC50: 6.54 µM
[3]
  cytotoxic effect relative to OTA: approx. Tenfold lower cytotoxic effect
[4]; in ovo injection 0.25 µg/egg
  Toxin level in heart: 0.00 ± 0.00a µg/kg
  Toxin level in kidneys: 1.18 ± 0.07b µg/kg
  Toxin level in liver: 1.11 ± 0.02b µg/kg
  Toxin level in serum: 0.38 ± 0.00 µg·days/kg
  Toxin level in yolk sac: 4.65 ± 0.04b µg/kg
[4]; in ovo injection 0.50 µg/egg
  Toxin level in heart: 0.32 ± 0.02c µg/kg
  Toxin level in kidneys: 1.59 ± 0.07c µg/kg
  Toxin level in liver: 2.81 ± 0.16c µg/kg
  Toxin level in serum: 0.30 ± 0.00c µg/kg
  Toxin level in yolk sac: 7.52 ± 0.26 µg·days/kg
[4]; in ovo injection 0.75 µg/egg
  Toxin level in heart: 0.87 ± 0.02e µg/kg
  Toxin level in kidneys: 5.19 ± 0.14f µg/kg
  Toxin level in liver: 12.68 ± 0.10f µg/kg
  Toxin level in serum: 1.87 ± 0.02f µg/kg
  Toxin level in yolk sac: 19.83 ± 0.63g µg/kg
[5]
  biological half-life: approx. 6 mo

## C[C@@H]1Cc2c(Cl)cc(C(=O)N[C@@H](Cc3ccccc3)C(=O)O)c(O)c2C(=O)O1 [OTA, ochratoxin A]
Chicken embryos [6]
  embryo defect: beak hypoplasia: 45%
  embryo defect: beak retrognathism: 12%
  embryo defect: cleft spine: 10%
  embryo defect: exencephaly: 4%
  embryo defect: microphthalmia: 35%
  embryo defect: no eye development: 49%
  embryo defect: nonunited abdominal integuments: 8%
  embryo defect: reduced body weight: 15%
Chicken embryos [1]
  effect on chick quality (in words): considerably reduced the number of chicks with a score of 100
Chicken embryos [1]; in ovo injection 0.25 µg/egg
  Chicks quality: Chicks with score 100: 82.7%^bc
  Early dead embryos: 12.2%^b
  Late dead embryos: 4.4%^b
  Hatchability: 58.9%^b
  BW: 41.53 ± 3.06^a g
  Chicks quality: Average score of all chicks: 97.02 ± 9.51^b
  Chicks quality: Average score of chicks with score <100: 82.78 ± 17.33^a
Chicken embryos [1]; in ovo injection 0.50 µg/egg
  Early dead embryos: 12.2%^b
  Late dead embryos: 8.9%^b
  Hatchability: 50.0%^ab
  BW: 41.59 ± 3.12^a g
  Chicks quality: Average score of all chicks: 98.77 ± 4.52^b
  Chicks quality: Average score of chicks with score <100: 88.00 ± 9.27^a
Chicken embryos [1]; in ovo injection 0.75 µg/egg
  Chicks quality: Chicks with score 100: 63.3%^a
  Early dead embryos: 31.1%^d
  Late dead embryos: 4.4%^b
  Hatchability: 35.6%^a
  BW: 41.42 ± 3.71^a g
  Chicks quality: Average score of all chicks: 91.03 ± 19.55^a
  Chicks quality: Average score of chicks with score <100: 75.55 ± 26.30^b
[2]; Gallus gallus, Fibroblast, 48 h
  IC50: 0.24 µM
Embryos of Danio rerio
  teratogenicity and mortality (in words): high OTA teratogenicity
[7]
  order of organs in which the toxin accumulated: kidneys > liver > muscle tissue and fat
IHKE cells
  IC50: 0.5 µM
[4]; in ovo injection 0.25 µg/egg
  Toxin level in heart: 0.00 ± 0.00a µg/kg
  Toxin level in kidneys: 2.70 ± 0.07 µg·days/kg
  Toxin level in liver: 4.37 ± 0.04 µg·days/kg
  Toxin level in serum: 0.22 ± 0.00b µg/kg
  Toxin level in yolk sac: 7.04 ± 0.08c µg/kg
[4]; in ovo injection 0.50 µg/egg
  Toxin level in heart: 0.25 ± 0.01b µg/kg
  Toxin level in kidneys: 4.56 ± 0.21e µg/kg
  Toxin level in liver: 7.12 ± 0.19e µg/kg
  Toxin level in serum: 0.31 ± 0.00c µg/kg
  Toxin level in yolk sac: 10.43 ± 0.21e µg/kg
[4]; in ovo injection 0.75 µg/egg
  Toxin level in heart: 0.59 ± 0.01 µg·days/kg
  Toxin level in kidneys: 11.83 ± 0.35g µg/kg
  Toxin level in liver: 16.02 ± 0.28g µg/kg
  Toxin level in serum: 0.61 ± 0.01e µg/kg
  Toxin level in yolk sac: 12.40 ± 0.31f µg/kg
[8]
  half-life: 4.1 h
[5]
  biological half-life: 1 mo
HeLa cells
  IC50: 5 µM

## C[C@@H]1Cc2ccc(C(=O)N[C@@H](Cc3ccccc3)C(=O)O)c(O)c2C(=O)O1 [OTB, ochratoxin B]
[2]; [10]
  IC50: 7.96 µM
[4]
  presence as potential metabolite of OTA and 2’R-OTA in isolated organs: not found in any of the organs tested above the LOD

## C[C@@H]1Cc2c(Cl)cc(C(=O)O)c(O)c2C(=O)O1 [OTα, α-ochratoxin]
[9]
  neurotoxic effects not observed up to (concentration): ≥ 15 µM
[2]; [10]
  IC50: 5.26 µM
Embryos of Danio rerio
  teratogenicity and mortality (in words): negligible teratogenicity and mortality
IHKE cells
  nontoxic up to (concentration): ≥ 50 µM
[4]
  presence as potential metabolite of OTA and 2’R-OTA in isolated organs: not found in any of the organs tested above the LOD
HeLa cells
  IC50: 560 µM
